Measurements taken from ChEMBL document CHEMBL1132309, “(R)-3,3,3-Trifluoro-2-hydroxy-2-methylpropionamides are orally active inhibitors of pyruvate dehydrogenase kinase” (J Med Chem, 1999).
One block for each compound: values may come before it. Calls of active or inactive are those of the source. The rule behind the calls is not given here.

Tests used:
[1] = target: pyruvate dehydrogenase kinase (Sus scrofa); assay: In vitro inhibitory activity against Pyruvate dehydrogenase kinase by primary enzymatic assay
[2] = The time to reach maximum concentration of compound was measured at the dose of 100 umol/kg; format: ADME, organism-based; details: rat, in vivo
Summary of the method: (§1)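 Oral dosing at 30, 100 and 300 μmol/kg. Blood plasma concentrations followed to give peak concentration and estimated half-life.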

[3] = The area under the curve of compound was measured at the dose of 100 umol/kg; format: ADME, organism-based; details: rat, in vivo
Summary of the method: as §1

[4] = The maximum concentration of compound was measured at the dose of 100 umol/kg; format: ADME, organism-based; design: dose 100 umol/kg; details: rat, in vivo
Summary of the method: as §1

[5] = The biological half life the compound was measured at the dose of 100 umol/kg; format: ADME, organism-based; details: rat, in vivo
Summary of the method: as §1

[6] = target: T1, Pyruvate dehydrogenase kinase (Rattus norvegicus) (UniProt Q63065+A6IPZ9+Q64536+O54937); assay: In vivo inhibition of pyruvate dehydrogenase kinase, reduced lactate level in normal 24 hr r fasted rats at 30 umol/kg oral dose; format: functional, organism-based; design: scale not given: the % may be the effect or the level left
[7] = target: Pyruvate dehydrogenase kinase (Homo sapiens, UniProt Q15119+Q15120+Q16654+Q15118); assay: […] inhibion of pyruvate dehydrogenase kinase, increased oxidation of lactate; format: functional
Summary of the method: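 Human fibroblasts, modified Ofenstein assay: conversion of [14C]lactate to 14CO2, taken as activation of the PDH complex. EC50 in μM ± standard error.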

[8] = target: T1, Pyruvate dehydrogenase kinase (Rattus norvegicus); assay: In vivo inhibition of pyruvate dehydrogenase kinase, reduced lactate level in normal 24 hr r fasted rats at 100 umol/kg oral dose; format: functional, organism-based; design: scale not given: the % may be the effect or the level left
[9] = target: T1, Pyruvate dehydrogenase kinase (Rattus norvegicus); assay: In vivo inhibition of pyruvate dehydrogenase kinase, reduced lactate level in normal 24 hr r fasted rats at 1 mmol/kg oral dose; format: functional, organism-based; design: scale not given: the % may be the effect or the level left
[10] = The area under the curve of compound was measured at the dose of 300 umol/kg; format: ADME, organism-based; details: rat, in vivo
Summary of the method: as §1

[11] = The maximum concentration of compound was measured at the dose of 300 umol/kg; format: ADME, organism-based; design: dose 300 umol/kg; details: rat, in vivo
Summary of the method: as §1

[12] = target: T1, Pyruvate dehydrogenase kinase (Rattus norvegicus); assay: In vivo inhibition of pyruvate dehydrogenase kinase, reduced lactate level in normal 24 hr r fasted rats at 300 umol/kg oral dose; format: functional, organism-based; design: scale not given: the % may be the effect or the level left
[13] = The time to reach maximum concentration of compound was measured at the dose of 300 umol/kg; format: ADME, organism-based; details: rat, in vivo
Summary of the method: as §1

[14] = target: T1, Pyruvate dehydrogenase kinase (Rattus norvegicus); assay: In vivo inhibition of pyruvate dehydrogenase kinase, reduced lactate level in normal 24 hr r fasted rats at 300 umol/kg oral dose; Not active; format: functional, organism-based
[15] = The time to reach maximum concentration of compound was measured at the dose of 30 umol/kg; format: ADME, organism-based; details: rat, in vivo
Summary of the method: as §1

[16] = The area under the curve of compound was measured at the dose of 30 umol/kg; format: ADME, organism-based; details: rat, in vivo
Summary of the method: as §1

[17] = The maximum concentration of compound was measured at the dose of 30 umol/kg; format: ADME, organism-based; design: dose 30 umol/kg; details: rat, in vivo
Summary of the method: as §1

[18] = The biological half life the compound was measured at the dose of 30 umol/kg; format: ADME, organism-based; details: rat, in vivo
Summary of the method: as §1

[19] = target: T1, Pyruvate dehydrogenase kinase (Rattus norvegicus); assay: In vivo inhibition of pyruvate dehydrogenase kinase, reduced lactate level in normal 24 hr r fasted rats at 100 uMmol/kg oral dose; format: functional, organism-based; design: dose or concentration left out as unconfirmed
[20] = target: T1, Pyruvate dehydrogenase kinase (Rattus norvegicus); assay: In vivo inhibition of pyruvate dehydrogenase kinase, reduced lactate level in normal 24 hr r fasted rats at 10 umol/kg oral dose; format: functional, organism-based; design: scale not given: the % may be the effect or the level left
[21] = target: T1, Pyruvate dehydrogenase kinase (Rattus norvegicus); assay: In vivo inhibition of pyruvate dehydrogenase kinase, reduced lactate level in normal 24 hr r fasted rats at 3 umol/kg oral dose; format: functional, organism-based; design: scale not given: the % may be the effect or the level left
[22] = target: T1, Pyruvate dehydrogenase kinase (Rattus norvegicus); assay: In vivo inhibition of pyruvate dehydrogenase kinase, reduced lactate level in normal 24 hr r fasted rats at 1 umol/kg oral dose; format: functional, organism-based; design: scale not given: the % may be the effect or the level left

- IC50 [1]: 21 nM
SMILES: C[C@@H]1CN(C(=O)[C@@](C)(O)C(F)(F)F)CCN1C(=O)OCc1ccccc1

- IC50 [1]: 6700 nM
SMILES: C[C@@](O)(C(=O)N1CCN(C(=O)c2ccc(C#N)cc2)CC1)C(F)(F)F

- Tmax [2]: 0.5 h
- AUC [3]: 143 µM·h
- Cmax [4]: 87.3 µM
- half-life [5]: 4.6 h
- Control [6]: 98%
- EC50 [7]: 1400 nM
- Control [8]: 70%
- IC50 [1]: 90 nM
SMILES: C[C@@](O)(C(=O)Nc1ccc(C(=O)O)cc1Cl)C(F)(F)F

SMILES: O=C([O-])C(Cl)Cl.[Na+]
- Control [9]: 70%

- AUC [10]: 670 µM·h
- Cmax [11]: 53.8 µM
- Control [12]: 72%
- EC50 [7]: 17000 nM
- Tmax [13]: 6 h
- IC50 [1]: 55 nM
SMILES: C[C@@](O)(C(=O)Nc1ccc(S(=O)(=O)N2CCNCC2)cc1Cl)C(F)(F)F

- IC50 [1]: 9800 nM
SMILES: C[C@](O)(C(=O)Nc1ccccc1Cl)C(F)(F)F

- Control [14]: inactive
- EC50 [7]: 5400 nM
- IC50 [1]: 300 nM
SMILES: C[C@@](O)(C(=O)Nc1ccccc1Cl)C(F)(F)F

- Tmax [15]: 1.25 h
- AUC [16]: 196 µM·h
- Cmax [17]: 23.8 µM
- half-life [18]: 3 h
- Control [6]: 60%
- EC50 [7]: 250 nM
- Control [19]: 67%
- Control [20]: 90%
- IC50 [1]: 79 nM
SMILES: C[C@@H]1CN(C(=O)[C@@](C)(O)C(F)(F)F)CCN1C(=O)c1ccc(C#N)cc1

- Control [14]: inactive
SMILES: CC(O)(C(=O)Nc1ccc(C(=O)c2ccccc2)cc1)C(F)(F)F (single isomer, unassigned)

- IC50 [1]: 35000 nM
SMILES: C[C@@](O)(C(=O)Nc1ccccc1)C(F)(F)F

- IC50 [1]: 200000 nM
SMILES: C[C@](O)(C(=O)NC1CCCCC1)C(F)(F)F

SMILES: C[C@@](O)(C(=O)Nc1ccc(S(=O)(=O)F)cc1Cl)C(F)(F)F
- IC50 [1]: 77 nM

- IC50 [1]: 9300 nM
SMILES: C[C@@](O)(C(=O)Nc1ccc(S(=O)(=O)N2CCCCC2)cc1)C(F)(F)F

- Control [21]: 90%
- Control [22]: 87%
- EC50 [7]: 57 nM
- Control [20]: 74%
- IC50 [1]: 16.5 nM
SMILES: C[C@@H]1CN(C(=O)[C@@](C)(O)C(F)(F)F)[C@@H](C)CN1C(=O)c1ccc(C#N)cc1

- IC50 [1]: 6200 nM
SMILES: C[C@@](O)(C(=O)NC1CCCCC1)C(F)(F)F

- IC50 [1]: 110 nM
SMILES: C[C@@](O)(C(=O)Nc1ccc(C(=O)c2ccccc2)cc1Cl)C(F)(F)F

- IC50 [1]: 120 nM
SMILES: COC(=O)c1ccc(NC(=O)[C@@](C)(O)C(F)(F)F)c(Cl)c1

- IC50 [1]: 82 nM
SMILES: C[C@@H]1CN(C(=O)[C@@](C)(O)C(F)(F)F)[C@@H](C)CN1Cc1ccccc1

- Control [14]: inactive
- EC50 [7]: 590 nM
- IC50 [1]: 1500 nM
SMILES: C[C@@](O)(C(=O)Nc1ccc(C(=O)N2CCCCC2)cc1Cl)C(F)(F)F
